CCR6 antag: CCR6 (human) receptor antagonism | CHO-K1 CCR6 PathHunter beta-arrestin, luminescence, CCL20-stimulated | hit rate 0.49% among 340,000 | P51684 | inhibition, % at 20 µM;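 active means compounds whose inhibition of the agonist-driven luminescence signal at 20 µM reaches about 50%, limit read from the data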;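 further: cells stimulated with CCL20 at 14 nM final; plate controls were DMSO with CCL20 for no effect and DMSO without agonist for full effect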
EBI2 antag: EBI2 (human) antagonism; P32249; EBI2 beta-arrestin recruitment, luminescence, 7a,25-OHC stimulated; inhibition, % at 5 µM; hit rate 0.81% among 360,000; AID 651636; in the data active means inhibition above about 38%;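 further: enzyme fragment complementation signal reports receptor beta-arrestin coupling in cells; 0% = agonist plus DMSO wells and 100% = wells without agonist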
APJ agonist: activates the human apelin receptor APJ | CHO-K1 APJ PathHunter beta-arrestin, luminescence; 0% DMSO wells, 100% apelin | activation, % at 20 µM | hit rate 0.11% among 330,000 | AID 2520;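 active means activation more than six SD over the plate average, tested at 20 µM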;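 further: 0% = DMSO alone and 100% = apelin-13 at 10 nM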
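Incubation: overnight seeding, 90 min compound at 25 °C, 1 h detection; test system: PathHunter CHO-K1 APJ (AGTRL-1) beta-arrestin reporter cells; amount: 1000 cells/well; doses: one dose, 20 µM compound, 1% DMSO; measured by: beta-gal luminescence; measure: agonist-driven arrestin binding to APJ; benchmarks: negative DMSO alone, positive Apelin-13 at 10 nM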
CXCR6 block: inhibitors of human CXCR6 receptor | O00574 | CHO-K1 PathHunter CXCR6 beta-arrestin, luminescence | inhibition, % at 20 µM | hit rate 0.36% among 360,000 | AID 602244; in the data active means inhibition above about 34%, passing the limit was not always enough;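 further: antagonist mode with CXCL16 agonist at 10 nM final; 0% = 10 nM CXCL16 with DMSO and 100% = unstimulated wells without agonist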
Target sequence (O00574 whole entry, looked up): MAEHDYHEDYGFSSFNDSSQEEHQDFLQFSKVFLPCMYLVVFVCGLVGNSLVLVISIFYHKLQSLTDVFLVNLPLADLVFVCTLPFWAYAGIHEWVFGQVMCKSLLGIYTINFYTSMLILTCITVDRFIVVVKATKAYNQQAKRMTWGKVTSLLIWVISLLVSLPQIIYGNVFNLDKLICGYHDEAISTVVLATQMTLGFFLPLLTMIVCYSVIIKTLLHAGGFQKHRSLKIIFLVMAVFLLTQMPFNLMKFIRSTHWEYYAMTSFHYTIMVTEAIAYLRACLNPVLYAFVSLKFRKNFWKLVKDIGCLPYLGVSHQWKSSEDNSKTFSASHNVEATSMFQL
FXN GAA850 act: frataxin GAA850 promoter activation; HEK293 lucGAA850 FXN promoter luciferase reporter, 24 h; percent of 10 µM SAHA response; activation, % at 6 µM; hit rate 0.56% among 360,000;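 active means activation above the average of all compounds screened plus 3 SD, cutoff fixed separately per campaign, cut at about 7.5% in these data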;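 further: 0% = DMSO wells and 100% = 10 µM SAHA wells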
APJ antag: blocks the human apelin receptor APJ; P35414; CHO-K1 APJ beta-arrestin complementation, luminescence; inhibition, % at 20 µM; hit rate 0.32% among 330,000;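 active means inhibition above about 40% at 20 µM, limit read from the data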;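 further: cells challenged with 10 nM apelin-13 agonist together with compound; plate controls were apelin-13 plus DMSO wells for no effect and DMSO wells lacking apelin-13 for full effect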
APJ antag conf: APJ receptor antagonism confirmation. shares compounds with APJ antag. APJ beta-arrestin recruitment, luminescence, antagonist mode. inhibition, % at 20 µM. hit rate 66% among 950. AID 2766; in the data active means inhibition above about 50%
Active calls of the source: *. Rows were chosen to be rich in hits. Some 2% of all compounds tested hit in one or more screens of this group.

For CN(C)CCCN(C(=O)c1ccc(S(=O)(=O)N2CCc3ccccc32)cc1)c1nc2ccc(F)cc2s1 the results were CCR6 antag 19, EBI2 antag -1, APJ agonist 2, CXCR6 block 0, FXN GAA850 act -1 and APJ antag -4.
For CCCn1c(N)c(N(CCOC)C(=O)Cc2ccc(S(=O)(=O)N3CCOCC3)s2)c(=O)[nH]c1=O the results were EBI2 antag -11, APJ agonist 0, CXCR6 block -8, FXN GAA850 act 0 and APJ antag -7.
c1cncc(-c2nc(-c3ccco3)cs2)c1 was read as CCR6 antag 28, EBI2 antag 1, APJ agonist -6, CXCR6 block 19, FXN GAA850 act 0, APJ antag 47* and APJ antag conf 18.
CCc1ccc(C(=O)NNC(=O)c2cccc(N3C(=O)CCC3=O)c2)cc1 was read as CCR6 antag -10, EBI2 antag 1, APJ agonist 7, CXCR6 block -6, FXN GAA850 act 0 and APJ antag 14.
`COc1cc(C=C2C(=O)c3ccccc3C2=O)cc(OC)c1` gave CCR6 antag 18, EBI2 antag -1, APJ agonist -1, CXCR6 block 4, FXN GAA850 act 0 and APJ antag 3.
Screening Cc1ccc(S(=O)(=O)Nc2cccc3cccnc23)c([N+](=O)[O-])c1 returned CCR6 antag 49, EBI2 antag 23, APJ agonist -24, CXCR6 block 30, FXN GAA850 act 3, APJ antag 58* and APJ antag conf 56*.
For O=[N+]([O-])c1ccc(-c2cn(-c3ccc(Cl)cc3)cn2)cc1 the results were EBI2 antag 31 and CXCR6 block -6.
Screening Cc1cccn2c(=O)c3cc(C(=O)NC4CCCCC4)c(=N)n(Cc4ccccc4)c3nc12 returned CCR6 antag 12, EBI2 antag 16, APJ agonist -12, CXCR6 block 2, FXN GAA850 act 2, APJ antag 52* and APJ antag conf 30.
`O=C(CCC1CCCNC1)c1ccccc1` (centres undefined) gave APJ agonist -3 and APJ antag -1.
`O=[N+]([O-])c1c(NCCCO)cc(Sc2nc3ccccc3s2)c2nonc12` gave CCR6 antag 115*, EBI2 antag 49*, APJ agonist -7, CXCR6 block 97*, FXN GAA850 act -5, APJ antag 76* and APJ antag conf 117*.
CCOc1c(C(N)=O)c(-c2ccccc2)c2c(=O)[nH]c3ccccc3n12 was read as CCR6 antag 16, EBI2 antag 20, APJ agonist -8, CXCR6 block 35, FXN GAA850 act -3, APJ antag 60* and APJ antag conf 60*.
`CN1/C(=C\C=C2/SC(=S)N(CC(=O)O)C2=O)C(C)(C)c2ccccc21` gave CCR6 antag 59*, EBI2 antag 0, APJ agonist -11, CXCR6 block 45*, FXN GAA850 act 0, APJ antag 51* and APJ antag conf 93*.
For COc1ccc(/C=C2/SC(=S)N(NS(=O)(=O)c3ccccc3)C2=O)cc1 the results were CCR6 antag 12, EBI2 antag 3, APJ agonist 2, CXCR6 block 5, FXN GAA850 act -1 and APJ antag 13.
Screening O=S(=O)(c1cccc(Cl)c1Cl)N1CCCCC1 returned CCR6 antag 3, EBI2 antag -1, APJ agonist 2, CXCR6 block 7, FXN GAA850 act 0, APJ antag 40* and APJ antag conf 22.
`O=C(O)C(c1ccccc1)N1C(=O)/C(=C\c2ccc(O)c(O)c2)SC1=S` (centres undefined) gave CCR6 antag 53*, EBI2 antag 10, APJ agonist -7, CXCR6 block 42*, FXN GAA850 act -2, APJ antag 45* and APJ antag conf 87*.
COCCNC(=S)N/N=C(\C)c1ccc(Cl)c(Cl)c1Cl was read as CCR6 antag 38, EBI2 antag 13, APJ agonist -4, CXCR6 block 27, FXN GAA850 act 1, APJ antag 43* and APJ antag conf 36.

Source: PubChem BioAssay (several laboratories)
